What was measured:
[1] = Selectivity index, ratio of CC50 for human Huh-7 cells to IC50 for Antiviral activity against Ebola virus trVLP infected in human Huh-7 cells; format: toxicity, cell-based; settings: read-out: Ratio CC50/IC50
SARS-CoV-2 [2] = experiment: Antiviral activity against SARS Cov-2 USA/WA1/2020 infected in Vero E6 cells assessed as reduction in virus-induced cytopathic effect preincubated for 1 hr followed by viral infection and measured after 48 hrs post infection; format: functional, organism-based; settings: Severe acute respiratory syndrome coronavirus 2, USA/WA1/2020, Vero C1008
[3] = Selectivity index, ratio of CC50 for African green monkey Vero E6 cells to IC50 for Antiviral activity against SARS coronavirus 2 USA/WA1/2020 infected in Vero E6 cells assessed as reduction in virus-induced cytopathic effect; format: toxicity, cell-based, Vero C1008; settings: read-out: Ratio CC50/IC50
Huh-7 = experiment: (§1) Cytotoxicity against human Huh-7 cells assessed as reduction in cell viability measured after 24 hrs by CellTiter-Glo analysis; format: cell-based; settings: huh-7, 24 h
Ebolavirus [4] = experiment: Antiviral activity against Ebola virus trVLP infected in human Huh-7 cells pretreated for 1 hrs followed by viral infection and measured after 24 hrs by dual luciferase reporter assay; format: functional, organism-based; settings: Orthoebolavirus
Outline: (§2)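 Huh-7 cells were transfected in suspension with EBOV VP35, NP, VP30 and L plasmids plus constitutive firefly (ce-FF). At 24 h, compounds were added in triplicate (0-50 µM, 2-fold series) for 1 h before trVLP infection.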

Ebolavirus [5] = experiment: Antiviral activity against Ebola virus constitutively expressed firefly infected in human Huh-7 cells expressing pretreated for 1 hrs followed by viral infection and measured after 24 hrs by dual luciferase reporter assay; format: functional, organism-based; settings: Orthoebolavirus; outline: as §2
[6] = Selectivity index, ratio of CC50 for human Huh-7 cells to IC50 for Antiviral activity against Ebola virus constitutively expressed firefly; format: toxicity; settings: read-out: Ratio CC50/IC50
Calu-3 = experiment: (§3) Cytotoxicity against human Calu-3 cells assessed as reduction in cell viability after 48 hrs by Cell-Tox green based fluorescence assay; settings: calu-3, 48 h
Outline: (§4)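 Calu3 cells (1 x 10^4) were plated and exposed 24 h later to 3-fold serial compound dilutions. At 48 h, CellTox Green fluorescence was read, and CC50 was fitted by four-parameter nonlinear regression.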

SARS-CoV-2 [7] = experiment: Antiviral activity against SARS coronavirus 2 USA/WA1/2020 infected in Calu-3 cells assessed as reduction in virus-induced cytopathic effect preincubated for 1 hr followed by viral infection and measured after 48 hrs; format: functional, organism-based; settings: Severe acute respiratory syndrome coronavirus 2, USA/WA1/2020, Calu-3
[8] = Selectivity index, ratio of CC50 for human Calu-3 cells to IC50 for Antiviral activity against SARS coronavirus 2 USA/WA1/2020 infected in human Calu3 cells assessed as reduction in virus-induced cytopathic effect; format: toxicity, cell-based; settings: read-out: Ratio CC50/IC50
[9] = as §1; format: cell-based; settings: Huh-7 cells
Ebolavirus [10] = experiment: Antiviral activity against wild type Ebola virus infected in human HeLa cells assessed as reduction in viral infection measured after 24 hrs by Hoechst 33342 staining based microscopic analysis; format: functional, organism-based; settings: Orthoebolavirus
[11] = Metabolic stability in human plasma assessed as compound remaining at 10 uM after 2 hrs by LC-QTOF-MS analysis; format: ADME, cell-free
Outline: (§5)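 Compound (10 µM) was incubated in human plasma at 37 °C, with aliquots taken from 0 to 24 h. Proteins were precipitated with cold ethanol (30 min, -20 °C), and samples were centrifuged and concentrated. Analysis was by LC-QTOF-MS with a ±0.1 m/z EIC window, and % digestion was calculated from peak area relative to 0 min.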

[12] = Metabolic stability in human plasma assessed as compound remaining at 10 uM after 4 hrs by LC-QTOF-MS analysis; format: ADME, cell-free; settings: read-out: Stability; outline: as §5
[13] = as §3; settings: Calu-3 cells; outline: as §4
[14] = Metabolic stability in human plasma assessed as drug degradation at 10 uM after 1 hr by LC-QTOF-MS analysis; format: ADME, cell-free; settings: read-out: Drug degradation; outline: as §5
SARS-CoV-2 [15] = experiment: Antiviral activity against SARS Cov-2 USA_WA1/2020 infected in human Calu-3 cells measured upto 72 hrs by qRT-PCR method; format: functional, organism-based; settings: Severe acute respiratory syndrome coronavirus 2, USA_WA1/2020, Calu-3, 72 h
SARS-CoV-2 [16] = experiment: Antiviral activity against SARS Cov-2 USA_WA1/2020 infected in HAE cells measured upto 72 hrs by qRT-PCR method; format: functional, organism-based; settings: Severe acute respiratory syndrome coronavirus 2, USA_WA1/2020, HAE

Row | SMILES | selectivity ratio [1] | IC50 (SARS-CoV-2 [2]) [µM] | selectivity ratio [3] | CC50 (Huh-7) [µM] | IC50 (Ebolavirus [4]) [µM] | IC50 (Ebolavirus [5]) [µM] | selectivity ratio [6] | CC50 (Calu-3) [µM] | IC50 (SARS-CoV-2 [7]) [µM] | selectivity ratio [8] | CC50 at 24 h [9] [µM] | IC50 (Ebolavirus [10]) [µM] | Stability ([11]; 2 h, 10 µM) | remaining at 4 h, 10 µM [12] [%] | CC50 at 48 h [13] [µM] | metabolised at 1 h, 10 µM [14] [%] | remaining at 2 h, 10 µM ([11]; read-out: Stability) [%] | EC50 (SARS-CoV-2 [15]) [µM] | EC50 (SARS-CoV-2 [16]) [µM]
1 | CCCCCCCCCCOCCC(=O)O[C@@H]1[C@H](O)[C@@H](CO[P@@](=O)(N[C@H](C)C(=O)OCC(CC)CC)Oc2ccccc2)O[C@@]1(C#N)c1ccc2c(N)ncnn12 | 50 | 4.6 | > 10.9 | 15 | 0.3 | 36 | 0.417 |  |  |  |  |  |  |  |  |  |  |  | 
2 | CCCCCCCCCCCCCCCC(=O)O[C@@H]1[C@H](O)[C@@H](CO[P@@](=O)(N[C@H](C)C(=O)OCC(CC)CC)Oc2ccccc2)O[C@@]1(C#N)c1ccc2c(N)ncnn12 | > 6.94 |  |  | > 50 | 7.2 | > 50 |  | > 50 | 3.6 | > 13.9 |  |  |  |  |  |  |  |  | 
3 | CCCCCCCCCCOCCC(=O)O | > 50 | > 50 |  | > 50 | > 50 | > 50 |  |  |  |  |  |  |  |  |  |  |  |  | 
4 | CCC(CC)COC(=O)[C@@H](C)N[P@](=O)(OC[C@H]1O[C@@](C#N)(c2ccc3c(N)ncnn23)[C@H](OC(=O)CCCCCCCCCCCN=[N+]=[N-])[C@@H]1O)Oc1ccccc1 | 54 | 4.6 | > 10.9 |  | 0.5 | > 50 |  |  |  |  | 27 | 0.19 |  |  |  |  |  |  | 
5 | CCCCCCCCCCOCCC(=O)O[C@H]1[C@@H](O)[C@](C#N)(c2ccc3c(N)ncnn23)O[C@@H]1CO[P@@](=O)(N[C@H](C)C(=O)OCC(CC)CC)Oc1ccccc1 | 46.3 | 2 | > 25.6 | 7.4 | 0.16 | 14 | 0.529 | 34.3 | 0.18 | > 191 |  |  |  |  |  |  |  |  | 
6 | CCSCCCCCCCCCCCC(=O)O[C@H]1[C@@H](O)[C@](C#N)(c2ccc3c(N)ncnn23)O[C@@H]1CO[P@@](=O)(N[C@H](C)C(=O)OCC(CC)CC)Oc1ccccc1 | 82.1 | 2.4 | > 20.5 | 23 | 0.28 | > 50 |  | > 50 | 0.25 | > 200 |  |  |  |  |  |  |  |  | 
7 | [N-]=[N+]=NCCCCCCCCCCCC(=O)O | > 50 | > 50 |  | > 50 | > 50 | > 50 |  |  |  |  |  |  |  |  |  |  |  |  | 
8 | CCCCCCCCCCCCCC(=O)O[C@@H]1[C@H](O)[C@@H](CO[P@@](=O)(N[C@H](C)C(=O)OCC(CC)CC)Oc2ccccc2)O[C@@]1(C#N)c1ccc2c(N)ncnn12 | > 74.6 | 2.4 | > 20.7 | > 50 | 0.67 | > 50 |  | > 50 | 0.29 | > 172 |  |  |  |  |  |  |  |  | 
9 | CCSCCCCCCCCCCCC(=O)O[C@@H]1[C@H](O)[C@@H](CO[P@@](=O)(N[C@H](C)C(=O)OCC(CC)CC)Oc2ccccc2)O[C@@]1(C#N)c1ccc2c(N)ncnn12 | 164 | 3.5 | > 14.2 | 41 | 0.25 | 29 | 1.41 |  |  |  |  |  |  |  |  |  |  |  | 
10 | CCC(CC)COC(=O)[C@@H](C)N[P@](=O)(OC[C@H]1O[C@@](C#N)(c2ccc3c(N)ncnn23)[C@H](O)[C@@H]1OC(=O)CCCCCCCCCCCN=[N+]=[N-])Oc1ccccc1 | 44.4 | 3 | > 16.6 | 20 | 0.45 | > 50 |  | > 50 | 0.51 | > 98 |  | 0.83 | Stable | 77.9 |  |  |  |  | 
11 | CCC(CC)COC(=O)[C@H](C)N[P@](=O)(OC[C@H]1O[C@@](C#N)(c2ccc3c(N)ncnn23)[C@H](O)[C@@H]1O)Oc1ccccc1 |  | 0.85 |  |  | 0.32 | 24 |  |  | 0.06 |  | > 50 | 1 |  |  | > 50 | 13 | 47 | 0.28 | 0.01
12 | CCCCCCCCCCCCCC(=O)O[C@H]1[C@@H](O)[C@](C#N)(c2ccc3c(N)ncnn23)O[C@@H]1CO[P@@](=O)(N[C@H](C)C(=O)OCC(CC)CC)Oc1ccccc1 | > 70.4 | 2.3 | > 22.1 | > 50 | 0.71 | > 50 |  | > 50 | 0.24 | > 208 |  |  |  |  |  |  |  |  | 
13 | CCCCCCCCCCCCCCCC(=O)O[C@H]1[C@@H](O)[C@](C#N)(c2ccc3c(N)ncnn23)O[C@@H]1CO[P@@](=O)(N[C@H](C)C(=O)OCC(CC)CC)Oc1ccccc1 | > 172 |  |  | > 50 | 2.9 | > 50 |  | > 50 | 1.6 | > 32.3 |  |  |  |  |  |  |  |  | 
14 | CCCCCCCCCCCCCC(=O)O[C@H]1[C@@H](OC(=O)CCCCCCCCCCCCC)[C@](C#N)(c2ccc3c(N)ncnn23)O[C@@H]1CO[P@@](=O)(N[C@H](C)C(=O)OCC(CC)CC)Oc1ccccc1 | > 4.13 | 31 | > 1.59 | > 50 | 12.1 | > 50 |  |  |  |  |  |  |  |  |  |  |  |  | 
15 | CCSCCCCCCCCCCCC(=O)O | > 50 | > 50 |  | > 50 | > 50 | > 50 |  |  |  |  |  |  |  |  |  |  |  |  | 
16 | CCCCCCCCCCCCCC(=O)O [MYRISTIC ACID] | > 50 | > 50 |  | > 50 | > 50 | > 50 |  |  |  |  |  |  |  |  |  |  |  |  | 

Reference: ChEMBL document CHEMBL5032526 (Eur J Med Chem, 2021)
